Experiments:
[1] = Tmax in Balb/c mouse at 2.5 mg/kg, iv by LC-MS/MS analysis; assay type: ADME, organism-based; settings: in vivo
Outline: (§1)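 Female BALB/c mice, 20-25 g, five per route. Dosed 25 mg/kg p.o. in 0.5% carboxymethyl cellulose or 2.5 mg/kg i.v. in 10% DMSO/saline. Blood sampled 5 min-72 h (p.o.) or 2 min-48 h (i.v.), quantified by LC/MS/MS with ESI+. Parameters by non-compartmental analysis; F = (AUCpo×dose_iv)/(AUCiv×dose_po)×100%.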

[2] = Genotoxicity in CHO-WBL cells assessed as chromosome aberration at 90 to 397.1 ug/ml incubated for 3 hrs followed by compound washout and measured after 17 hrs in presence of S9 fraction by Giemsa staining based; assay type: toxicity, subcellular, Cricetulus griseus; settings: chinese hamster, s9, 3 h, dose 90-397.1 µg/ml
Outline: (§2)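 CHO-WBL cells in McCoy's 5A with 10% FBS, seeded 20-24 h before treatment. Compound in DMSO, with or without serum-free S-9 mix. Treatment either 3 h, then HBSS wash and 17 h further culture, or 20 h; harvest at 20 h from treatment start. Colcemid 0.1 μg/mL for the final 2 h, hypotonic KCl, methanol:acetic acid fixation, Giemsa stain. 300 metaphases per concentration (150 per duplicate flask) scored.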

[3] = Toxicity in female Sprague-Dawley rat assessed as mortality at 50 to 450 mg/kg/day, po administered for 4 weeks; assay type: organism-based; settings: in vivo, 672 h, dose 50-450 mg/kg/day
Outline: (§3)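 SD rats, 6-7 weeks old (96 in total), split into vehicle, 50, 150 and 450 mg/kg/day groups of 12 females and 12 males each, given oral doses once daily for 4 weeks, then 2 weeks of recovery. Mortality, body weight, food intake, eyes, urine and neuropsychic signs were observed. Organ and bone marrow histopathology was done on 8 rats per sex per group after the last dose and on the remaining 4 per sex after 14 days of recovery.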

[4] = Toxicity in female Sprague-Dawley rat assessed as change in mean corpuscular hemoglobin at 150 mg/kg/day, po administered for 4 weeks followed by 2 week recovery period (Rvb =18.5 +/- 0.6 pg); assay type: organism-based; settings: in vivo, 672 h
Cytochrome P450 2C19 = Cytochrome P450 2C19 (Homo sapiens, UniProt P33261); assay: Inhibition of CYP2C19 in human liver microsomes after 20 mins by LC-MS/MS analysis; assay type: ADME
Outline: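 Human liver microsomes (0.2 mg/mL) in phosphate buffer, 20 min incubation with compound at 0.1-50 μM alongside isoform-specific substrates and a positive control. Substrate remaining monitored by LC-MS/MS at each concentration; IC50 derived.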

[5] = Toxicity in female Sprague-Dawley rat assessed as change in hemoglobin count at 50 mg/kg/day, po administered for 4 weeks followed by 2 week recovery period (Rvb =136 +/- 7 g/L); assay type: organism-based; settings: in vivo, 672 h
[6] = Toxicity in male Sprague-Dawley rat assessed as change in platelet count at 450 mg/kg/day, po administered for 4 weeks followed by 2 week recovery period (Rvb =1077 +/- 117 10^9/L); assay type: organism-based; settings: in vivo, 672 h
[7] = Toxicity in male Sprague-Dawley rat assessed as change in mean corpuscular hemoglobin at 50 mg/kg/day, po administered for 4 weeks followed by 2 week recovery period (Rvb =18.3 +/- 0.4 pg); assay type: organism-based; settings: in vivo, 672 h
[8] = system: Mycobacterium tuberculosis; assay: Antitubercular activity against Mycobacterium tuberculosis H37Rv infected in Balb/c mouse assessed as lung bacterial burden by measuring colony forming unit at 100 mg/kg/day, po administered via gavage 5 times per week for 3 weeks starting from 10 days post-infection and measured 24 hrs post last dose (reference value: 7.102 +/- 0.152 log10CFU); assay type: functional; settings: time 22 day
Outline: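 Female SPF BALB/c mice, 6 per group, aerosol-infected with M. tuberculosis H37Rv to deposit 50-100 bacilli per lung. Compound suspended in 0.5% CMC, given by oral gavage from day 10 post-infection, 5 times per week for 3 weeks; controls got 0.5% CMC. Lungs harvested the day after the last dose, homogenised, diluted in HBSS, plated on 7H11 agar in duplicate, incubated 3 weeks at 37 °C. Result expressed as mean log10 CFU; t-test versus control.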

[9] = Toxicity in male Sprague-Dawley rat assessed as change in neutrophil level at 50 mg/kg/day, po administered for 4 weeks followed by 2 week recovery period (Rvb =15.9 +/- 3.4 %); assay type: organism-based; settings: in vivo, 672 h
[10] = Toxicity in female Sprague-Dawley rat assessed as change in white blood cell count at 50 mg/kg/day, po administered for 4 weeks followed by 2 week recovery period (Rvb =3.61 +/- 0.75 10^9/L); assay type: organism-based; settings: in vivo, 672 h
[11] = Oral bioavailability in Balb/c mouse at 25 mg/kg by LC-MS/MS analysis; assay type: ADME, organism-based; settings: in vivo; outline: as §1
[12] = Toxicity in male Sprague-Dawley rat assessed as change in platelet count at 50 mg/kg/day, po administered for 4 weeks followed by 2 week recovery period (Rvb =1077 +/- 117 10^9/L); assay type: organism-based; settings: in vivo, 672 h
[13] = Toxicity in male Sprague-Dawley rat assessed as body weight loss at 50 to 450 mg/kg/day, po administered for 4 weeks measured at 1 week interval; assay type: organism-based; settings: in vivo, 672 h, dose 50-450 mg/kg/day; outline: as §3
[14] = Toxicity in female Sprague-Dawley rat assessed as ophthalmic changes at 50 to 450 mg/kg/day, po administered for 4 weeks followed by 2 week recovery period measured within 7 days of post recover period; assay type: organism-based; settings: in vivo, 672 h, dose 50-450 mg/kg/day; outline: as §3
[15] = Genotoxicity in CHO-WBL cells assessed as chromosome aberration at 20 to 150 ug/ml incubated for 3 hrs followed by compound washout and measured after 17 hrs in absence of S9 fraction by Giemsa staining based; assay type: toxicity, cell-based, Cricetulus griseus; settings: chinese hamster, dose 20-150 µg/ml; outline: as §2
[16] = Half life in Beagle dog hepatocytes at 2 uM by LC-MS/MS analysis; assay type: ADME, cell-based, Canis lupus familiaris, Hepatocyte
Outline: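 Hepatocytes (male CD-1 mouse, male SD rat, male beagle dog, male cynomolgus monkey, pooled human), final 1 μM compound and 1 million cells/mL, made by mixing 2 μM compound with 2 million cells/mL. Incubated at 37 °C in a CO2 incubator; sampled at 0, 15, 30, 60, 90 and 120 min. Quenched with methanol/ACN containing 0.1% formic acid. Parent remaining measured by LC-MS/MS.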

[17] = Toxicity in female Sprague-Dawley rat assessed as ophthalmic changes at 50 to 450 mg/kg/day, po administered for 4 weeks measured post last dose; assay type: organism-based; settings: in vivo, 672 h, dose 50-450 mg/kg/day; outline: as §3
[18] = Toxicity in female Sprague-Dawley rat assessed as abnormalities in urine at 50 to 450 mg/kg/day, po administered for 4 weeks measured within last 7 days of treatment period; assay type: organism-based; settings: in vivo, 672 h, dose 50-450 mg/kg/day
Outline: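 SD rats, 6-7 weeks, 12 male and 12 female per group. Oral dosing once daily at 50, 150 or 450 mg/kg/day or vehicle for 4 weeks, then 2-week recovery. 8 per sex dissected after last dose, remaining 4 per sex after 14-day recovery. Body weight, urine, food intake and clinical signs monitored.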

[19] = Toxicity in male Sprague-Dawley rat assessed as abnormalities in urine at 50 to 450 mg/kg/day, po administered for 4 weeks measured within last 7 days of treatment period; assay type: organism-based; settings: in vivo, 672 h, dose 50-450 mg/kg/day; outline: as §3
[20] = Toxicity in female Sprague-Dawley rat assessed as change in mean corpuscular volume at 450 mg/kg/day, po administered for 4 weeks followed by 2 week recovery period (Rvb =56.1 +/- 0.8 fL); assay type: organism-based; settings: in vivo, 672 h
[21] = Toxicity in female Sprague-Dawley rat assessed as effect on food consumption at 50 to 450 mg/kg/day, po administered for 4 weeks measured at 1 week interval; assay type: organism-based; settings: in vivo, 672 h, dose 50-450 mg/kg/day; outline: as §3

Cytochrome P450 2C19, sequence (P33261 whole entry, canonical isoform): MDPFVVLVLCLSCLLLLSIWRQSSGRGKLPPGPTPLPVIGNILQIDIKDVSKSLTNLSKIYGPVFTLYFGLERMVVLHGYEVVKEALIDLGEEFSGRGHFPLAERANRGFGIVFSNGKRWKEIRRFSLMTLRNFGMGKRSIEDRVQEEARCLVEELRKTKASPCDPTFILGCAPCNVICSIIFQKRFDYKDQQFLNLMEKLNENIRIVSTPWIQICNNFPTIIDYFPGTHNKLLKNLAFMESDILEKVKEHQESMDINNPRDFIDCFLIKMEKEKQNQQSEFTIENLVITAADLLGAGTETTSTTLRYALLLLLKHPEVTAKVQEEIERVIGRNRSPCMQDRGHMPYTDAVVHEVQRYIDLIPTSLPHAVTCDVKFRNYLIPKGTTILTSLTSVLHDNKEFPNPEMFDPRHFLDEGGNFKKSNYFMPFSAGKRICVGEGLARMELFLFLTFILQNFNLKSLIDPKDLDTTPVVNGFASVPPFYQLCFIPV

Q: With `CC(=O)NC[C@@H]1OC(=O)N2c3cc(F)c(N4CC[S+]([O-])CC4)cc3OC[C@@H]12` as the molecule, how does the Tmax [1] read?
A: 42 min

Q: And the Activity [2]?
A: Non-Toxic

Q: With `CC(=O)NC[C@@H]1OC(=O)N2c3cc(F)c(N4CCSCC4)cc3OC[C@@H]12` as the molecule, how does the Activity [3] read?
A: Non-Toxic

Q: And the Activity [4]?
A: 18.8 pg

Q: What about the IC50 (Cytochrome P450 2C19) of the same molecule?
A: 48.2 µM

Q: And the Activity [5]?
A: 126 g/L

Q: What about the Activity [6] of the same molecule?
A: 1038 10^9/L

Q: And the Activity [7]?
A: 18.7 pg

Q: And the Activity [8]?
A: 1.954 log10CFU

Q: And the Activity [9]?
A: 13%

Q: What about the Activity [10] of the same molecule?
A: 4.2 10^9/L

Q: What about the bioavailability [11] of the same molecule?
A: 55.9%

Q: And the Activity [12]?
A: 955 10^9/L

Q: And the Activity [13]?
A: Non-Toxic

Q: And the Activity [14]?
A: Non-Toxic

Q: And the Activity [15]?
A: Non-Toxic

Q: What about the half-life at 2 µM [16] of the same molecule?
A: 68 min

Q: What about the Activity [17] of the same molecule?
A: Non-Toxic

Q: What about the Activity [18] of the same molecule?
A: Non-Toxic

Q: What about the Activity [19] of the same molecule?
A: Non-Toxic

Q: And the Activity [20]?
A: 56.5 fL

Q: And the Activity [21]?
A: Non-Toxic

Source: ChEMBL document CHEMBL4725282, “Discovery of a Conformationally Constrained Oxazolidinone with Improved Safety and Efficacy Profiles for the Treatment of Multidrug-Resistant Tuberculosis” (J Med Chem, 2020)
